Legend:
[1] = molecular target: 5-hydroxytryptamine receptor 7 (Homo sapiens, UniProt P34969); experiment: Displacement of [3H]LSD from human recombinant 5HT7 receptor expressed in CHO cells; format: cell-based
Procedure, shortened: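 Membranes from stably transfected CHO cells. Reaction mix held 3 nM [3H]LSD and test compound in 50 mM Tris-HCl pH 7.4 with 10 mM MgCl2 and 0.5 mM EDTA, incubated 90 min at 27 °C. Stopped by rapid filtration on GF/C filters presoaked in 0.3% polyethylenimine, then scintillation counted. Methiothepin defined nonspecific binding. 7-8 concentrations were run in duplicate, and IC50 came from nonlinear regression of isotherms from three assays.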

[2] = molecular target: 5-hydroxytryptamine receptor 2A (Homo sapiens, UniProt P28223); experiment: Displacement of [3H]ketanserin from human recombinant 5HT2A receptor expressed in avCHO-K1 cells; format: cell-based, CHO-K1
Chain of 5-hydroxytryptamine receptor 2A (P28223 whole entry): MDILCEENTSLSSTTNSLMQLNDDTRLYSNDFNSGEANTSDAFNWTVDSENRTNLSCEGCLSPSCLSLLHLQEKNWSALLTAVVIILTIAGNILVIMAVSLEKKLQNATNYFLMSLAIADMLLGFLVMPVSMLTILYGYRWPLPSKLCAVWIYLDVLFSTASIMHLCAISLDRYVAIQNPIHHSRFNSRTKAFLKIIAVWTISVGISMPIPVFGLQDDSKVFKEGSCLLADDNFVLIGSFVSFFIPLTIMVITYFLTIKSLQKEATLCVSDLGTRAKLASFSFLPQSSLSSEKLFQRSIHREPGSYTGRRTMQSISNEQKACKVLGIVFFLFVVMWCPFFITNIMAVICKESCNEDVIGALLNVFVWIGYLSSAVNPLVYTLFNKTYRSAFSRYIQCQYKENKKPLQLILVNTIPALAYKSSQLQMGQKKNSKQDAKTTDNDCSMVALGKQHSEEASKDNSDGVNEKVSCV
Procedure, shortened: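 Used frozen membranes. [3H]ketanserin was at 1 nM, with mianserin defining nonspecific binding. Incubated 15 min at 37 °C in 50 mM Tris-HCl pH 7.4, then harvested on GF/C glass fiber filters presoaked in 0.05% Brij.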

[3] = molecular target: T1, 5-hydroxytryptamine receptor 2C (Homo sapiens, UniProt P28335); experiment: Displacement of [3H]mesulergine from human recombinant 5HT2C receptor expressed in CHO-K1 cells; format: cell-based
T1 sequence (P28335 whole entry): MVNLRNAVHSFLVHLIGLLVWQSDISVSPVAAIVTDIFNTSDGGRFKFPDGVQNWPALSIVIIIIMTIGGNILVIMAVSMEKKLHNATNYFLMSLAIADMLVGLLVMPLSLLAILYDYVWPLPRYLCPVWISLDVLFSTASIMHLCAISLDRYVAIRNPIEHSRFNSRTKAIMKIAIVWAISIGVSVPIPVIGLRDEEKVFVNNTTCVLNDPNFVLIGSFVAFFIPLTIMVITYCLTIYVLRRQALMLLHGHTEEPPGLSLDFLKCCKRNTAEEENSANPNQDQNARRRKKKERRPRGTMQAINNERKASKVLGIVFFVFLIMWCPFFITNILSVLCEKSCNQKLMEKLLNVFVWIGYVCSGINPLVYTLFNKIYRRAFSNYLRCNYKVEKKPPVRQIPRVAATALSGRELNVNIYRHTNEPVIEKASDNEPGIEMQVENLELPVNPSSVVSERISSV
Procedure, shortened: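 Frozen membranes from a stable cell line were incubated with 1 nM [3H]mesulergine and test compound in 50 mM Tris-HCl pH 7.7 containing 0.1% ascorbic acid and pargyline, 30 min at 37 °C. Mianserin defined nonspecific binding. Terminated by rapid filtration through GF/C filters presoaked in 1% BSA.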

[4] = molecular target: Serotonin 2 receptors; 5-HT2a & 5-HT2c (Homo sapiens) (UniProt P28223+P28335); experiment: Selectivity for human recombinant 5HT2A receptor over human recombinant 5HT2C receptor
Chain of Serotonin 2 receptors; 5-HT2a & 5-HT2c (Homo sapiens) (P28223 whole entry, looked up, one chain of several): as the sequence (P28223 whole entry) above

Homo sapiens = organism: Homo sapiens; experiment: Selectivity for human recombinant 5HT2A receptor over human recombinant 5HT7 receptor

Chain of 5-hydroxytryptamine receptor 7 (P34969 whole entry): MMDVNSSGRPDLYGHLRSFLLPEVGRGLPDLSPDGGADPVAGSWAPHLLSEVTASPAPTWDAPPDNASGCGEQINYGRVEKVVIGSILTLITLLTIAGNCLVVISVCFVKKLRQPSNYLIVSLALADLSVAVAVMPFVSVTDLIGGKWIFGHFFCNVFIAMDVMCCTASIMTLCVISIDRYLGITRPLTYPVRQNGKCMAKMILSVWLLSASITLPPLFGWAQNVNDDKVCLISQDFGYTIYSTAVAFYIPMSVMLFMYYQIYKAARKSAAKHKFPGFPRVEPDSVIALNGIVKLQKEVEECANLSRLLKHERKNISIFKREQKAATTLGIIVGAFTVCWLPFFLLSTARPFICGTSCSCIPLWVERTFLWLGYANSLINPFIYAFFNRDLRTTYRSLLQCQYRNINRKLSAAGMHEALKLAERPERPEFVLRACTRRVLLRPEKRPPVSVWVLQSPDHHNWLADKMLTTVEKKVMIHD

Row | Compound | IC50 [1] | IC50 [2] | IC50 [3] | Ratio IC50 [4] | Ratio IC50 (Homo sapiens)
1 | O=S(=O)(c1cccc2cccnc12)N(CCCN1CCN(c2ccc(F)cc2)CC1)CC1CC1 | 35.3 nM | 8.3 nM | 4750 nM |  | 
2 | CC(CCN1CCN(c2ccc(F)cc2)CC1)NS(=O)(=O)c1ccc2ccccc2c1 (centres undefined) | 526 nM | 6.2 nM | 90 nM | 15 | 85
3 | O=S(=O)(c1cccc2cccnc12)N(CCCN1CCN(c2ccccc2)CC1)CC1CC1 | 749 nM | 292 nM | 2160 nM |  | 
4 | O=S(=O)(c1cccc2cccnc12)N(CCCN1CCN(c2ccccc2)CC1)CC1CCCCC1 | 419 nM | 34.6 nM | 843 nM |  | 
5 | O=S(=O)(c1ccc2ccccc2c1)N(CCCN1CCN(c2ccc(F)cc2)CC1)CC1CC1 | 49.6 nM | 51 nM | 343 nM |  | 
6 | O=S(=O)(c1ccc2ccccc2c1)N(CCCN1CCN(c2ccc(F)cc2)CC1)CC1CCCCC1 | 1510 nM | 0.5 nM | 24 nM | 50 | 3000
7 | O=[N+]([O-])c1ccc(S(=O)(=O)N(CCCN2CCN(c3ccccc3)CC2)CC2CC2)cc1 | 500 nM | 180 nM | 1940 nM |  | 
8 | CC(CCN1CCN(c2cccc(C(F)(F)F)c2)CC1)NS(=O)(=O)c1ccc2ccccc2c1 (centres undefined) | 363 nM | 180 nM | 942 nM |  | 
9 | COc1ccc(S(=O)(=O)N(CCCN2CCN(c3cccc(C(F)(F)F)c3)CC2)CC2CCCCC2)cc1 | 678 nM | 19.5 nM | 33 nM |  | 
10 | O=S(=O)(c1ccc2ccccc2c1)N(CCCN1CCN(c2ccccc2)CC1)CC1CC1 | 117 nM | 35.9 nM | 479 nM |  | 
11 | O=S(=O)(c1ccc2ccccc2c1)N(CCCN1CCN(c2cccc(C(F)(F)F)c2)CC1)CC1CC1 | 342 nM | 221 nM | 304 nM |  | 
12 | COc1ccc(S(=O)(=O)N(CCCN2CCN(c3ccccc3OC)CC2)CC2CCCCC2)cc1 | 172 nM | 16.3 nM | 200 nM |  | 
13 | COc1ccccc1N1CCN(CCCN(CC2CC2)S(=O)(=O)c2ccc3ccccc3c2)CC1 | 188 nM | 85.8 nM | 549 nM |  | 
14 | COc1ccc(S(=O)(=O)N(CCCN2CCN(c3cccc(C(F)(F)F)c3)CC2)CC2CC2)cc1 | 124 nM | 726 nM | 1030 nM |  | 
15 | COc1ccccc1N1CCN(CCCN(CC2CCCCC2)S(=O)(=O)c2ccc3ccccc3c2)CC1 | 500 nM | 11.6 nM | 70 nM |  | 
16 | COc1ccc(S(=O)(=O)N(CCCN2CCN(c3ccc(F)cc3)CC2)CC2CC2)cc1 | 93 nM | 72.5 nM | 723 nM |  | 
17 | O=S(=O)(c1cccc2ccccc12)N(CCCN1CCN(c2ccccc2)CC1)CC1CCCCC1 | 195 nM | 2.6 nM | 50.7 nM |  | 
18 | COc1ccccc1N1CCN(CCC(C)NS(=O)(=O)c2ccc3ccccc3c2)CC1 (centres undefined) | 316 nM | 664 nM | 539 nM |  | 
19 | O=S(=O)(c1ccc(C(F)(F)F)cc1)N(CCCN1CCN(c2ccccc2)CC1)CC1CC1 | 334 nM | 70.8 nM | 565 nM |  | 

Row | Compound | IC50 [1] | IC50 [2] | IC50 [3] | Ratio IC50 [4] | Ratio IC50 (Homo sapiens)
20 | COc1ccc(S(=O)(=O)N(CCCN2CCN(c3ccccc3)CC2)CC2CCCCC2)cc1 | 567 nM | 9.4 nM | 79 nM |  | 
21 | CC(CCN1CCN(c2ccccc2)CC1)NS(=O)(=O)c1ccc2ccccc2c1 (centres undefined) | 657 nM | 12.7 nM | 200 nM | 16 | 50
22 | O=S(=O)(c1cccc2cccnc12)N(CCCN1CCN(c2cccc(C(F)(F)F)c2)CC1)CC1CC1 | 6.3 nM | 75 nM | 694 nM |  | 
23 | O=[N+]([O-])c1ccc(S(=O)(=O)N(CCCN2CCN(c3ccccc3)CC2)CC2CCCCC2)cc1 | 87 nM | 4.2 nM | 45.7 nM |  | 
24 | O=S(=O)(c1ccc2ccccc2c1)N(CCCN1CCN(c2ccccc2)CC1)CC1CCCCC1 | 1240 nM | 0.7 nM | 65 nM | 100 | 1500
25 | O=S(=O)(c1ccc(F)cc1)N(CCCN1CCN(c2ccccc2)CC1)CC1CC1 | 147 nM | 142 nM | 1980 nM |  | 
26 | O=S(=O)(c1ccc(F)cc1)N(CCCN1CCN(c2ccccc2)CC1)CC1CCCCC1 | 110 nM | 13.2 nM | 294 nM |  | 
27 | O=S(=O)(c1cccc2cccnc12)N(CCCN1CCN(c2ccc(F)cc2)CC1)CC1CCCCC1 | 442 nM | 5.1 nM | 136 nM |  | 
28 | O=S(=O)(c1cccc2ccccc12)N(CCCN1CCN(c2ccccc2)CC1)CC1CC1 | 152 nM | 171 nM | 1460 nM |  | 
29 | COc1ccccc1N1CCN(CCCN(CC2CCCCC2)S(=O)(=O)c2cccc3cccnc23)CC1 | 24 nM | 59.9 nM | 118 nM |  | 
30 | O=S(=O)(c1ccc(C(F)(F)F)cc1)N(CCCN1CCN(c2ccccc2)CC1)CC1CCCCC1 | 456 nM | 7.1 nM | 156 nM |  | 
31 | O=S(=O)(c1cccc2cccnc12)N(CCCN1CCN(c2cccc(C(F)(F)F)c2)CC1)CC1CCCCC1 | 160 nM | 29.1 nM | 38.8 nM |  | 
32 | COc1ccc(S(=O)(=O)N(CCCN2CCN(c3ccccc3)CC2)CC2CC2)cc1 | 121 nM | 136 nM | 691 nM |  | 
33 | COc1ccccc1N1CCN(CCCN(CC2CC2)S(=O)(=O)c2cccc3cccnc23)CC1 | 12.3 nM | 561 nM | 8310 nM |  | 
34 | COc1ccc(S(=O)(=O)N(CCCN2CCN(c3ccccc3OC)CC2)CC2CC2)cc1 | 316 nM | 2210 nM | 1980 nM |  | 
35 | COc1ccc(S(=O)(=O)N(CCCN2CCN(c3ccc(F)cc3)CC2)CC2CCCCC2)cc1 | 980 nM | 3.4 nM | 40 nM |  | 
36 | O=S(=O)(c1cccc2cccnc12)N(CCCN1CCN(c2ccc(Cl)c(Cl)c2)CC1)CC1CCCCC1 | 2300 nM | 7.7 nM | 66.5 nM |  | 
37 | O=S(=O)(c1ccc2ccccc2c1)N(CCCN1CCN(c2cccc(C(F)(F)F)c2)CC1)CC1CCCCC1 | 888 nM | 13.1 nM | 66 nM |  | 
